Measured values from ChEMBL document CHEMBL1148740, “Synthesis and SAR investigations for novel melanin-concentrating hormone 1 receptor (MCH1) antagonists Part 1. The discovery of arylacetamides as viable replacements for the dihydropyrimidinone moiety of an HTS hit” (J Med Chem, 2007).

Columns and labels:
[1] = target: T1, Melanin-concentrating hormone receptor 1 (Rattus norvegicus, UniProt P97639); test: Displacement of [3H]SNAP 7941 from rat MCHR1 expressed in HEK293 cells; assay type: cell-based
T1 sequence (P97639 whole entry): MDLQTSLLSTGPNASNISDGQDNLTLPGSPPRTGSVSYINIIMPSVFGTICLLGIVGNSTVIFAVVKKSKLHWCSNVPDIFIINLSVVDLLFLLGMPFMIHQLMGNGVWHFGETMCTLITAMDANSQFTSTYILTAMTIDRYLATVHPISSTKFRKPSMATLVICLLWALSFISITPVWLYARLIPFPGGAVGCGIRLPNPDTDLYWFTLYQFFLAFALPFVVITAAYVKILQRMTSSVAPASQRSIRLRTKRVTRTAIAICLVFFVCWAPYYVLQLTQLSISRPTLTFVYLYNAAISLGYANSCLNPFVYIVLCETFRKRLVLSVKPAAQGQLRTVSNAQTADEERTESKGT
How it was run: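 Membranes from PEAK-RAPID HEK293 cells transiently transfected with rat MCH1 were incubated with varying concentrations of [3H]SNAP-7941. Buffer was 50 mM Tris, 10 mM MgCl2, 0.16 mM PMSF, 1 mM 1,10-phenanthroline, 0.2% BSA, pH 7.4; incubation 25 °C, 90 min. Ki is the mean ± SEM of n = 3.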

[2] = Drug level in Sprague-Dawley rat plasma at 10 mg/kg, po after 1 hr; assay type: ADME, organism-based; design: dose 10 mg/kg, route oral
How it was run: (§1)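 Femoral-artery-cannulated male Sprague-Dawley rats (300-350 g), n = 3, were given 10 mg/kg orally in vehicle. Blood was drawn predose and at 1, 2 and 4 h; brains were collected at 4 h and stored at -80 °C. Plasma or brain homogenate was pooled from three rats per time point, protein-precipitated and analysed by LC/MS/MS. Quantitation limits were 2 ng/mL plasma and 2 ng/g brain.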

[3] = Drug level in Sprague-Dawley rat plasma at 10 mg/kg, po after 2 hrs; assay type: ADME, organism-based; design: dose 10 mg/kg, route oral; how it was run: as §1
[4] = Drug level in Sprague-Dawley rat plasma at 10 mg/kg, po after 4 hrs; assay type: ADME, organism-based; design: dose 10 mg/kg, route oral; how it was run: as §1
[5] = Drug level in Sprague-Dawley rat brain at 10 mg/kg, po after 4 hrs; assay type: ADME, organism-based; design: dose 10 mg/kg, route oral; details: read-out: Drug uptake; how it was run: as §1
[6] = target: T1, Melanin-concentrating hormone receptor 1; test: Antagonist activity at rat MCHR1 expressed in HEK293 cells assessed as effect on calcium mobilization; assay type: functional, cell-based
How it was run: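 HEK293 cells stably expressing rat MCH1 were seeded for 16 h, loaded with 1.5 µM Fluo4 in HBSS for 60 min, washed, and preincubated 20 min with a range of test concentrations. They were then challenged with 30 nM MCH peptide. Calcium-driven fluorescence was read on a FLIPR, and IC50 came from nonlinear curve fitting.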

[7] = system: Rattus norvegicus; test: Anxiolytic activity in rat assessed as increase in social interaction time at 0.3 mg/kg, po relative to control
[8] = Bioavailability in Sprague-Dawley rat at 1 mg/kg, po and 1 mg/kg, iv; assay type: ADME, organism-based; details: in vivo
How it was run: (§2)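 Sprague-Dawley rats were dosed 1 mg/kg orally (n = 2) and 1 mg/kg iv (n = 2). Plasma concentration-time profiles were measured by LC/MS/MS and used for pharmacokinetic analysis.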

[9] = Plasma clearance in Sprague-Dawley rat at 1 mg/kg, po and 1 mg/kg, iv; assay type: ADME, organism-based; how it was run: as §2
[10] = Cmax in Sprague-Dawley rat at 1 mg/kg, po and 1 mg/kg, iv; assay type: ADME, organism-based; details: in vivo; how it was run: as §2
[11] = Tmax in Sprague-Dawley rat at 1 mg/kg, po and 1 mg/kg, iv; assay type: ADME, organism-based; details: in vivo; how it was run: as §2
[12] = Half life in Sprague-Dawley rat at 1 mg/kg, po and 1 mg/kg, iv; assay type: ADME, organism-based; details: in vivo; how it was run: as §2
[13] = Volume of distribution in Sprague-Dawley rat at 1 mg/kg, po and 1 mg/kg, iv; assay type: ADME, organism-based; details: in vivo, read-out: Vss; how it was run: as §2
[14] = Bioavailability in Sprague-Dawley rat at 2 mg/kg, po and 1 mg/kg, iv; assay type: ADME, organism-based; details: in vivo
How it was run: (§3)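 Male Sprague-Dawley rats (200-250 g), n = 2, received 1 mg/kg iv, then 2 mg/kg orally in the same rat 24 h later. Plasma was taken from sampled blood by centrifugation and analysed by turbulent-flow LC/MS/MS. For blood/plasma distribution, blood was spiked at 109 ng/mL. Parameters came from plasma concentration-time profiles.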

[15] = Blood clearance in Sprague-Dawley rat at 2 mg/kg, po and 1 mg/kg, iv; assay type: ADME, organism-based; details: whole blood; how it was run: as §3
[16] = Plasma clearance in Sprague-Dawley rat at 2 mg/kg, po and 1 mg/kg, iv; assay type: ADME, organism-based; how it was run: as §3
[17] = Cmax in Sprague-Dawley rat at 2 mg/kg, po and 1 mg/kg, iv; assay type: ADME, organism-based; details: in vivo; how it was run: as §3
[18] = Tmax in Sprague-Dawley rat at 2 mg/kg, po and 1 mg/kg, iv; assay type: ADME, organism-based; details: in vivo; how it was run: as §3
[19] = Half life in Sprague-Dawley rat at 2 mg/kg, po and 1 mg/kg, iv; assay type: ADME, organism-based; details: in vivo; how it was run: as §3
[20] = Volume of distribution in Sprague-Dawley rat at 2 mg/kg, po and 1 mg/kg, iv; assay type: ADME, organism-based; details: in vivo, read-out: Vss; how it was run: as §3
[21] = organism: Rattus norvegicus; test: Anxiolytic activity in rat assessed as increase in social interaction time relative to control; assay type: functional
How it was run: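 Rats were acclimated 5 days, housed singly 5 days and handled 5 min daily. Weight-matched (±5%) unfamiliar pairs got identical treatment 1 h before testing, five pairs per group. Chlordiazepoxide 5 mg/kg was the reference. Pairs were placed 15 min in a floor-gridded arena, sessions were videotaped, and social interaction time was scored.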

Compound | Ki [1] | IC50 [6] | further results
Cc1ccc(NC(=O)C(C)C)cc1C1CCN(CCCNC(=O)C(c2ccccc2)c2ccccc2)CC1 | 3 nM | 27 nM | concentration at 1 h [2]: 69 ng/mL; concentration at 2 h [3]: 59 ng/mL; concentration at 4 h [4]: 75 ng/mL; concentration at 4 h [5]: 13 ng/g
CNC1=Nc2ccc(Cl)cc2C(c2ccccc2)=[N+]([O-])C1 [CHLORDIAZEPOXIDE] |  |  | Time [7]: 85.1 s
CC(C)C(=O)Nc1cccc(C2CCN(CCCNC(=O)C(c3ccccc3)c3ccccc3)CC2)c1 | 1.9 nM | 25 nM | concentration at 1 h [2]: 15 ng/mL; concentration at 2 h [3]: 12 ng/mL; concentration at 4 h [4]: 15 ng/mL
Cc1ccc(NC(=O)C(C)C)cc1C1CCN(CCCNC(=O)C(C)c2ccccc2)CC1 (single isomer, unassigned; form 1) | 34 nM | 68 nM | 
Cc1ccc(NC(=O)C(C)C)cc1C1CCN(CCCNC(=O)[C@H](C)c2ccc(F)cc2)CC1 | 28 nM | 65 nM | 
Cc1ccc(NC(=O)C(C)C)cc1C1CCN(CCCNC(=O)C(O)(c2ccccc2)c2ccccc2)CC1 | 0.6 nM | 27 nM | 
CC(C)C(=O)Nc1cccc(C2CCN(CCCCCCNC(=O)C(c3ccccc3)c3ccccc3)CC2)c1 | 29 nM | 600 nM | 
CCCCCC(C(=O)NCCCN1CCC(c2cccc(NC(=O)C(C)C)c2)CC1)(c1ccccc1)c1ccccc1 | 8.5 nM |  | 
CC(C)C(=O)Nc1cccc(C2CCN(CCCCNC(=O)C(c3ccccc3)c3ccccc3)CC2)c1 | 50 nM | 620 nM | 
COCC1=C(C(=O)OC)[C@H](c2ccc(F)c(F)c2)N(C(=O)NCCCN2CCC(c3cccc(NC(C)=O)c3)CC2)C(=O)N1 [SNAP-7941] | 0.25 nM |  | bioavailability [8]: 6%; clearance [9]: 153 mL/min/kg; Cmax [10]: 2.02 ng/mL; Tmax [11]: 4 h; half-life [12]: 1.7 h; Vd [13]: 24 L/kg
CC(C)C(=O)Nc1cccc(C2CCN(CCCNC(=O)C(C)(c3ccccc3)c3ccccc3)CC2)c1 | 7.5 nM | 140 nM | 
CC(C)C(=O)Nc1cccc(C2CCN(CCNC(=O)C(c3ccccc3)c3ccccc3)CC2)c1 | 1.9 nM | 57 nM | 
Cc1ccc(NC(=O)C(C)C)cc1C1CCN(CCCNC(=O)C(c2ccc(F)cc2)c2ccc(F)cc2)CC1 | 0.62 nM | 27 nM | 
CCC(C(=O)NCCCN1CCC(c2cccc(NC(=O)C(C)C)c2)CC1)(c1ccccc1)c1ccccc1 |  | 190 nM | 
CC(C)C(=O)Nc1cccc(C2CCN(CCCCCNC(=O)C(c3ccccc3)c3ccccc3)CC2)c1 | 47 nM |  | 
CC(C)C(=O)Nc1cc(C2CCN(CCCNC(=O)C(c3ccc(F)cc3)c3ccc(F)cc3)CC2)c(F)cc1F | 1.8 nM | 34 nM | bioavailability [14]: 48%; clearance [15]: 60 mL/min/kg; clearance [16]: 40 mL/min/kg; Cmax [17]: 80 ng/mL; Tmax [18]: 0.6 h; half-life [19]: 2.1 h; Vd [20]: 3.6 L/kg; Activity [21]: 69.3 s; minimal effective dose ([21]; Rattus norvegicus, read-out: MED): 0.3 mg/kg; Time [7]: 69.3 s
Cc1ccc(NC(=O)C(C)C)cc1C1CCN(CCCNC(=O)[C@@H](C)c2ccc(F)cc2)CC1 | 10 nM | 26 nM | bioavailability [14]: 81%; clearance [15]: 55 mL/min/kg; clearance [16]: 25 mL/min/kg; Cmax [17]: 305 ng/mL; Tmax [18]: 2.2 h; half-life [19]: 4.2 h; Vd [20]: 3.4 L/kg
Cc1ccc(NC(=O)C(C)C)cc1C1CCN(CCCNC(=O)C2(c3ccc(F)cc3)CCCC2)CC1 | 3.8 nM | 44 nM | 
Cc1ccc(NC(=O)C(C)C)cc1C1CCN(CCCNC(=O)C(C)c2ccccc2)CC1 (single isomer, unassigned; form 2) | 37 nM | 130 nM | 
CC(C)C(=O)Nc1c(F)cc(F)c(C2CCN(CCCNC(=O)C(c3ccc(F)cc3)c3ccc(F)cc3)CC2)c1F | 2.9 nM |  | 
Cc1ccc(C2CCN(CCCNC(=O)C(c3ccccc3)c3ccccc3)CC2)cc1NC(=O)C(C)C | 500 nM | > 1000 nM | 
CC(C)C(=O)Nc1cccc(C2CCN(CCCNC(=O)C(c3ccc(F)cc3)c3ccc(F)cc3)CC2)c1 | 1.4 nM | 13 nM | 
Cc1ccc(NC(=O)C(C)C)cc1C1CCN(CCCNC(=O)C2(c3ccc(F)cc3)CCCCC2)CC1 | 1.9 nM | 190 nM | 
